Test results as given in ChEMBL document CHEMBL1137541, “[(2-Phenylindol-3-yl)methylene]propanedinitriles inhibit the growth of breast cancer cells by cell cycle arrest in G(2)/M phase and apoptosis” (Bioorg Med Chem, 2007).
Activity calls are given as the source filed them. The calls are words filed in the database; no cut-off is given here.

Assays:
MCF7 = assay: Antiproliferative activity against human MCF7 cells after 5 days by microplate assay; assay type: functional, cell-based; details: MCF7, 120 h
Method in brief: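 MCF-7 cells in EMEM with sodium pyruvate, gentamycin, NaHCO3, phenol red, 10% FCS; grown 2–3 days in 96-well plates, then medium with compound (0.1% DMF in controls) for 5 days. Glutaric dialdehyde fixation, 0.02% crystal violet staining, 70% EtOH extraction, OD 578 nm. Initial density from fixed wells. IC50; mean of two independent experiments, 16–24 replicates.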

MDA-MB-231 [1] = assay: Antiproliferative activity against human MDA-MB-231 cells after 4 days by microplate assay; assay type: functional, cell-based; details: MDA-MB-231, 96 h
Method in brief: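 Cells grown 2–3 days in 96-well plates (37 °C, 5% CO2), medium then replaced with compound-containing medium (controls 0.1% DMF), about 4 days' exposure. Fixed with 1% glutaric dialdehyde, stained with 0.02% crystal violet for 25 min, dye extracted with 70% EtOH, OD read at 578 nm; initial density from fixed wells. IC50 from 16–24 replicates per experiment.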

A-431 = assay: Inhibition of cell growth in human A431 cells after 3 days by microplate assay; assay type: functional, cell-based; details: A-431, 72 h
Method in brief: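 A-431 vulva carcinoma cells, crystal violet microplate protocol as for MDA-MB 231 but with 5% FCS; 3 days' exposure, 0.1% DMF controls. Fixation with glutaric dialdehyde, 0.02% crystal violet, 70% EtOH extraction, OD 578 nm. IC50, mean of four independent experiments with 16–24 replicates ± SD.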

Bos taurus = species on record: Bos taurus; assay: Inhibition of temperature-induced tubulin polymerization of calf brain at 40 uM; set-up: scale not given: the % may be the effect or the level left
Method in brief: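 Calf brain tubulin purified by temperature-dependent polymerization cycles, then depolymerized at 0 °C in PEMG buffer. Supernatant preincubated 15 min at 37 °C with compound (40 µM, DMSO), chilled, and GTP added. Polymerization started by shifting from 2 °C to 37 °C, followed by absorbance at 350 nm over 20 min. Reported relative to inhibitor-free controls (100%).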

HL-60 (Homo sapiens) [2] = assay: Induction of apoptosis in human HL-60 cells assessed as increase in caspase 3 activation at 1 uM after 24 hrs
HL-60 (Homo sapiens) [3] = assay: Inhibition of cell growth in human HL-60 cells after 48 hrs by MTT assay; details: HL-60, 48 h
HL-60 (Homo sapiens) [4] = assay: Induction of apoptosis in human HL-60 cells assessed as increase in caspase 9 activation at 1 uM after 24 hrs
MDA-MB-231 [5] = assay: Cell cycle arrest in MDA-MB-231 cells by accumulation at G2/M phase at 0.1 uM after 24 hrs by flow cytometry; assay type: functional, cell-based; details: Homo sapiens
Method in brief: (§1)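 Cells grown to 70–80% confluence in flasks and exposed 24 h to compound in DMF (0.1% final), one flask per concentration. Trypsinized, fixed in ice-cold 70% EtOH, DNA extraction buffer 5 min, propidium iodide staining ≥30 min at room temperature. Flow cytometry of 8,000–15,000 events; percentages of sub-G1, G1/G0, S, G2/M cells; representative of two experiments.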

MDA-MB-231 [6] = assay: Cell cycle arrest in MDA-MB-231 cells by accumulation at G2/M phase at 0.01 uM after 24 hrs by flow cytometry; assay type: functional, cell-based; details: Homo sapiens; method in brief: as §1
MDA-MB-231 [7] = assay: Cell cycle arrest in MDA-MB-231 cells by accumulation at G2/M phase at 1.0 uM after 24 hrs by flow cytometry; assay type: functional, cell-based; details: Homo sapiens; method in brief: as §1
MDA-MB-231 [8] = assay: Cell cycle arrest in MDA-MB-231 cells by accumulation at G2/M phase at 0.5 uM after 24 hrs by flow cytometry; assay type: functional, cell-based; details: Homo sapiens; method in brief: as §1
Mus musculus [9] = assay: Effect on body weight in MXT cells xenografted B2D2F1 mouse at 10 mg/kg, sc; assay type: functional; details: route subcutaneous
Method in brief: (§2)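 Hormone-resistant MXT tumor pieces (1 mm³) transplanted into 8- to 9-week-old female B2D2F1 mice, groups of 6–8, randomly assigned. Compound given subcutaneously three times per week for two weeks. Tumor area compared with untreated controls (T/C × 100). Body weight change taken between first and last treatment day.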

[10] = Antitumor activity against MXT cells xenografted B2D2F1 mouse at 30 mg/kg, sc relative to control; assay type: functional; details: route subcutaneous; method in brief: as §2
[11] = Antitumor activity against MXT cells xenografted B2D2F1 mouse at 10 mg/kg, sc relative to control; assay type: functional; details: route subcutaneous; method in brief: as §2
Mus musculus [12] = assay: Effect on body weight in MXT cells xenografted B2D2F1 mouse at 30 mg/kg, sc; assay type: functional; details: route subcutaneous; method in brief: as §2

| IC50 (MCF7) [nM] | IC50 (MDA-MB-231 [1]) [nM] | SMILES | further results |
| --- | --- | --- | --- |
| 100 | 78 | CCCCCc1ccc2[nH]c(-c3ccc(C(F)(F)F)cc3)c(C=C(C#N)C#N)c2c1 | – |
| 100 | 65 | CCCCc1ccc2[nH]c(-c3ccc(C)cc3)c(C=C(C#N)C#N)c2c1 | – |
| 180 | 470 | COc1ccc(-c2[nH]c3ccccc3c2C=O)cc1 | IC50 (A-431): 210 nM; Activity (Bos taurus): 3% |
| 300 | 260 | COc1ccc(-c2[nH]c3cc(OC)ccc3c2C=C(C#N)C#N)cc1 | – |
| 150 | 56 | CCCCc1ccc2[nH]c(-c3ccc(C(F)(F)F)cc3)c(C=C(C#N)C#N)c2c1 | Activity (HL-60 (Homo sapiens) [2]): Active; IC50 (HL-60 (Homo sapiens) [3]): 70 nM; Activity (HL-60 (Homo sapiens) [4]): Active |
| 43 | 47 | COc1ccc(-c2[nH]c3cc(F)ccc3c2C=O)cc1 | IC50 (A-431): 180 nM; Activity (Bos taurus): 8% |
| 13 | 26 | CCCCc1ccc2[nH]c(-c3ccc(OC)cc3)c(C=C(C#N)C#N)c2c1 | – |
| 650 | 420 | O=Cc1c(-c2ccccc2)[nH]c2ccccc12 [2-PHENYL-1H-INDOLE-3-CARBALDEHYDE] | IC50 (A-431): 760 nM; Activity (Bos taurus): 98% |
| 340 | 590 | COc1ccc(-c2[nH]c3ccc(OC)cc3c2C=C(C#N)C#N)cc1 | – |
| 250 | 180 | COc1ccc2c(C=C(C#N)C#N)c(-c3ccc(C)cc3)[nH]c2c1 | – |
| 200 | 75 | COc1ccc(-c2[nH]c3cc(Cl)c(C)cc3c2C=C(C#N)C#N)cc1 | – |
| 310 | 210 | COc1ccc(-c2[nH]c3ccc(C(C)C)cc3c2C=C(C#N)C#N)cc1 | – |
| 76 | 42 | CCCCCc1ccc2[nH]c(-c3ccc(OC)cc3)c(C=C(C#N)C#N)c2c1 | Activity (HL-60 (Homo sapiens) [2]): Active; IC50 (HL-60 (Homo sapiens) [3]): 41 nM; Activity (HL-60 (Homo sapiens) [4]): Active |
| 770 | 720 | COc1ccc(-c2[nH]c3ccccc3c2C=C(C#N)C#N)cc1 | – |
| 68 | 150 | CCCCCCc1ccc2[nH]c(-c3ccc(C(F)(F)F)cc3)c(C=C(C#N)C#N)c2c1 | – |
| 190 | 83 | CCCc1ccc2[nH]c(-c3ccc(OC)cc3)c(C=C(C#N)C#N)c2c1 | – |
| 310 | 400 | COc1ccc(-c2[nH]c3ccc(F)cc3c2C=C(C#N)C#N)cc1 | – |
| – | 4.5 | CC[C@]1(O)C[C@H]2CN(CCc3c([nH]c4ccccc34)[C@@](C(=O)OC)(c3cc4c(cc3OC)N(C=O)[C@H]3[C@@](O)(C(=O)OC)[C@H](OC(C)=O)[C@]5(CC)C=CCN6CC[C@]43[C@@H]65)C2)C1 [VINCRISTINE] | Activity (MDA-MB-231 [5]): Active; Activity (MDA-MB-231 [6]): Active |
| 180 | 260 | COc1ccc(-c2[nH]c3ccc(OC)cc3c2C=O)cc1 | IC50 (A-431): 200 nM; Activity (Bos taurus): 7% |
| 190 | 430 | N#CC(C#N)=Cc1c(-c2ccccc2)[nH]c2ccccc12 | – |
| 25 | 46 | CCCCCCc1ccc2[nH]c(-c3ccc(OC)cc3)c(C=C(C#N)C#N)c2c1 | Activity (MDA-MB-231 [7]): Active; Activity (MDA-MB-231 [5]): Active; Activity (MDA-MB-231 [8]): Active |
| 200 | 280 | COc1ccc(-c2[nH]c3ccc(C)cc3c2C=C(C#N)C#N)cc1 | – |
| 220 | 280 | COc1ccc(-c2[nH]c3cc(F)ccc3c2C=C(C#N)C#N)cc1 | Activity (Mus musculus [9]): 3.6%; Activity [10]: 56%; Activity [11]: 74%; Activity (Mus musculus [12]): 2.3% |
| – | – | COc1cc([C@@H]2c3cc4c(cc3[C@@H](O[C@@H]3O[C@@H]5CO[C@@H](C)O[C@H]5[C@H](O)[C@H]3O)[C@H]3COC(=O)[C@H]23)OCO4)cc(OC)c1O [ETOPOSIDE] | IC50 (HL-60 (Homo sapiens) [3]): 315 nM |
| 200 | 76 | CCCCc1ccc2[nH]c(-c3ccc(CC)cc3)c(C=C(C#N)C#N)c2c1 | – |
